≈ marks a conversion by molar mass, not a printed value. Read-outs that look alike come from different tables or passages of the source.
How the values were obtained:
[1] = test system: S. aureus ATCC 25923 (Sa23); assay: MIC, microdilution with resazurin; format: cell-based; settings: Staphylococcus aureus, ATCC25923, read-out: MIC Sa23
Outline: (§1)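 Compounds dissolved in DMSO at 2 mg/mL. Overnight blood-agar colonies were suspended in PBS to 0.5 McFarland, then diluted in Mueller Hinton broth to about 1x10^6 cfu/mL with resazurin (1:1000 of 0.1% w/v stock). Twofold DMSO dilutions were added 1:40, giving 50 to 0.4 μg/mL at 2.5% DMSO. Incubation was 35 °C for 16-20 h. Blue/non-turbid wells counted as inhibited, pink/turbid as grown.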

[2] = test system: S. aureus ATCC 33591 (Sa91); assay: MIC, microdilution with resazurin; format: cell-based; settings: Staphylococcus aureus, ATCC33591, read-out: MIC Sa91
Outline: as §1

[3] = test system: S. aureus ATCC 33592 (Sa92); assay: MIC, microdilution with resazurin; format: cell-based; settings: Staphylococcus aureus, ATCC33592, read-out: MIC Sa92
Outline: as §1

[4] = test system: S. aureus ATCC 700699 (Sa99); assay: MIC, microdilution with resazurin; format: cell-based; settings: Staphylococcus aureus, ATCC700699, read-out: MIC Sa99
Outline: as §1

[5] = test system: S. aureus BAA-2312 (Sa12); assay: MIC, microdilution with resazurin; format: cell-based; settings: Staphylococcus aureus, BAA2312, read-out: MIC Sa12
Outline: as §1

[6] = test system: S. epidermidis 700296 (Se); assay: MIC, microdilution with resazurin; format: cell-based; settings: Staphylococcus epidermidis, read-out: MIC Se
Outline: as §1

[7] = test system: B. subtilis ATCC 6623 (Bs); assay: MIC, microdilution with resazurin; format: cell-based, Bacillus subtilis; settings: for MIC: Bacillus subtilis, ATCC6623, read-out: MIC Bs
[8] = test system: A. baumannii ATCC 747 (Ab47); assay: MIC, microdilution with resazurin; format: cell-based, Acinetobacter baumannii; settings: for MIC: Acinetobacter baumannii, ATCC747, read-out: MIC Ab47; for MIC Ab47: A. baumannii ATCC 747
Outline: as §1

[9] = test system: A. baumannii ATCC 19606 (type strain, Ab06); assay: MIC and MBC; format: cell-based, Acinetobacter baumannii; settings: for MIC / MBC: Acinetobacter baumannii
Outline: as §1

[10] = test system: S. aureus ATCC 25923 biofilm formation; assay: Biofilm inhibition assay; format: cell-based, Staphylococcus aureus; settings: 2xMIC, MIC and 0.5xMIC concentrations, 24 hours
Outline: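 Blood-agar culture was suspended in PBS (0.5 McFarland), then diluted 1:100 in yeast extract casamino acid broth (about 1x10^6 cfu/mL). Compound at 2xMIC, MIC and 0.5xMIC was added before biofilm formation, in triplicate, with broth-only and bacteria+DMSO controls. Incubation was 35 °C for 24 h. Wells were PBS-washed, dried, stained with 0.1% crystal violet, solubilised in 33% acetic acid and read at 620 nm. % inhibition = [1−(ODcompound−ODbroth)/(ODdmso−ODbroth)]×100, from mean and SD.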

[11] = test system: S. aureus ATCC 25923 preformed biofilm; assay: Biofilm destruction assay; format: cell-based, Staphylococcus aureus; settings: 2xMIC, MIC and 0.5xMIC tested, 24 hours
Outline: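 Biofilm was first grown in 96-well plates for 24 h at 35 °C and washed with PBS to remove unadhered cells. Fresh yeast extract casamino acid broth was added with compound at 2xMIC, MIC or 0.5xMIC, or DMSO, in triplicate, plus broth-only wells. Incubation was 35 °C for 24 h. Crystal violet was stained, solubilised and read at 620 nm. % destruction = [1−(ODcompound−ODbroth)/(ODdmso−ODbroth)]×100, from triplicate means.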

[12] = test system: human embryonic kidney cell line (HEK293); assay: Toxicity against HEK293 cell line; format: cell-based
[13] = test system: tested Gram-positive bacterial strains; assay: MIC, text summary over tested Gram-positive strains; format: cell-based; settings: read-out: MIC value as low as
[14] = test system: tested A. baumannii strains; assay: MIC, text summary over A. baumannii strains; format: cell-based, Acinetobacter baumannii; settings: Acinetobacter baumannii, read-out: MIC value as low as
Outline: as §1

[15] = test system: A. baumannii ATCC BAA-1605 (Ab05); assay: MIC, microdilution with resazurin; format: cell-based, Acinetobacter baumannii
Outline: as §1

[16] = test system: A. baumannii ATCC 19606; assay: Time kill assay; format: cell-based, Acinetobacter baumannii; settings: 4xMIC
Outline: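 Growth curves by optical density set the log phase. Log-phase bacteria (about 2 h shaking in Mueller Hinton broth II) were diluted in warm broth to about 3x10^6 cfu/mL. They were exposed to compound at 4xMIC (other multiples where indicated), in triplicate, at 35 °C. Colistin (A. baumannii) or vancomycin (S. aureus) and DMSO were included. Samples at 0, 2, 4, 6, 8, 10, 12 and 24 h were counted by drop plate on blood agar (18-24 h, 35 °C). Log cfu/mL was plotted against time.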

| SMILES | MIC [1] [µg/mL] | MIC [2] [µg/mL] | MIC [3] [µg/mL] | MIC [4] [µg/mL] | MIC [5] [µg/mL] | MIC [6] [µg/mL] | MIC [7] [µg/mL] | MIC [8] [µg/mL] | MIC ([9]; ATCC19606, read-out: MIC Ab06) [µg/mL] | MIC [13] [µg/mL] | MIC [14] [µg/mL] | MBC ([9]; ATCC19606) [µg/mL] | MIC ([9]; ATCC19606) [µg/mL] | MIC Ab05 [15] | MIC Ab47 [8] | also measured |
| --- | --- | --- | --- | --- | --- | --- | --- | --- | --- | --- | --- | --- | --- | --- | --- | --- |
| O=C(O)c1ccc(-n2cc(/C=N/N(Cc3ccccc3)Cc3ccccc3)c(-c3ccc4ccccc4c3)n2)cc1 [Compound 10] | 3.12 (≈ 5.82 µM) | 1.56 (≈ 2.91 µM) | 1.56 (≈ 2.91 µM) | 1.56 (≈ 2.91 µM) | 3.12 (≈ 5.82 µM) | 3.12 (≈ 5.82 µM) | > 50 | > 50 | > 50 | ≥ 1.56 | – | – | – | – | – | MIC Bs ([7]; B. subtilis ATCC 6623): no activity; inhibition of biofilm formation [10]: very effective; destruction of preformed biofilm [11]: excellent ability to eliminate the preformed biofilms; toxicity for HEK293 [12]: did not show any significant toxicity; IC50 ([12]; Homo sapiens, HEK293, read-out: IC50 for HEK293 cell line): ~50 µg/mL (≈ 93.2 µM) |
| O=C(O)c1ccc(-n2cc(/C=N/Nc3ccccc3F)c(-c3ccc4ccccc4c3)n2)cc1 [Compound 14] | 12.5 (≈ 27.7 µM) | 12.5 (≈ 27.7 µM) | 1.56 (≈ 3.46 µM) | 3.12 (≈ 6.94 µM) | 12.5 (≈ 27.7 µM) | 12.5 (≈ 27.7 µM) | 6.25 (≈ 13.9 µM) | 25 (≈ 55.5 µM) | 25 (≈ 55.5 µM) | ≥ 1.56 | ≥ 6.25 | – | – | – | – | – |
| O=C(O)c1ccc(-n2cc(/C=N/Nc3cccc(F)c3)c(-c3ccc4ccccc4c3)n2)cc1 [Compound 15] | 6.25 (≈ 13.9 µM) | 12.5 (≈ 27.7 µM) | 3.12 (≈ 6.94 µM) | 1.56 (≈ 3.46 µM) | 12.5 (≈ 27.7 µM) | 6.25 (≈ 13.9 µM) | 12.5 (≈ 27.7 µM) | 12.5 (≈ 27.7 µM) | 6.25 (≈ 13.9 µM) | ≥ 1.56 | ≥ 6.25 | 12.5 (≈ 27.7 µM) | 6.25 (≈ 13.9 µM) | – | – | – |
| O=C(O)c1ccc(-n2cc(/C=N/Nc3cccc(Br)c3)c(-c3ccc4ccccc4c3)n2)cc1 [Compound 17] | 6.25 (≈ 12.2 µM) | 6.25 (≈ 12.2 µM) | 1.56 (≈ 3.05 µM) | 1.56 (≈ 3.05 µM) | 6.25 (≈ 12.2 µM) | 6.25 (≈ 12.2 µM) | 3.12 (≈ 6.11 µM) | > 50 | 12.5 (≈ 24.4 µM) | – | – | – | – | did not inhibit the growth | did not inhibit the growth | MIC Ab06 ([9]; A. baumannii ATCC 19606 (type strain)): moderately inhibited the growth |
| O=C(O)c1ccc(-n2cc(/C=N/Nc3ccc(Br)cc3)c(-c3ccc4ccccc4c3)n2)cc1 [Compound 18] | 6.25 (≈ 12.2 µM) | 12.5 (≈ 24.4 µM) | 3.12 (≈ 6.11 µM) | 0.78 (≈ 1.53 µM) | 12.5 (≈ 24.4 µM) | 12.5 (≈ 24.4 µM) | 6.25 (≈ 12.2 µM) | 6.25 (≈ 12.2 µM) | 1.56 (≈ 3.05 µM) | – | – | 12.5 (≈ 24.4 µM) | 1.56 (≈ 3.05 µM) | moderate growth inhibitor | moderate growth inhibitor | time kill effect ([16]; 24 hours at 35 °C): bacteriostatic effect; increase in log10 cfu/mL of the bacterial population ([16]; through 24 hours): ≤ 2 fold |
